# From ChEMBL document CHEMBL1141431, “Brandisianins A-F, isoflavonoids isolated from Millettia brandisiana in a screening program for death-receptor expression enhancement activity” (J Nat Prod, 2007)
# Calls of active or inactive are those of the source. The calls are words filed in the database; no cut-off is given here.
# What was measured:
# DLD-1 [1] = assay: Activation of death-receptor 5 expression in human DLD-1/ SacI cells at 35.0 uM by luciferase assay relative to control; assay type: functional
# Procedure, shortened: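 DLD-1 human colon cancer cells stably carrying pDR5/SacI (human DR5 promoter–luciferase) plated at 2 × 10^5 cells/well in RPMI with 10% FBS, 24 h at 37 °C, 5% CO2, then exposed 24 h to compound (tested at 17.5 and 35.0 µM). Lysed, luciferase substrate added, luminescence read; activity as relative light intensity versus EtOH-treated control cells; luteolin 17.5 µM positive control; n = 3.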
# HeLa = assay: Cytotoxicity against human HeLa cells; assay type: functional, cell-based
# DLD-1 [2] = assay: Cytotoxicity against human DLD1 cells; assay type: functional, cell-based
# DLD-1 [3] = assay: Activation of death-receptor 5 expression in human DLD-1/ SacI cells at 17.5 uM by luciferase assay relative to control; assay type: functional, cell-based
# Procedure, shortened: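 DLD-1/SacI (human colon cancer line stably carrying human DR5 promoter–luciferase construct) seeded in RPMI with 10% FBS, 24 h at 37 °C, 5% CO2. Treated with samples (17.5 and 35.0 µM) 24 h. Lysed, luciferase substrate added, luminescence read. Activity expressed as light intensity relative to EtOH-treated control cells. Luteolin 17.5 µM as positive control. Means, n = 3 ± SD.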
Compound,Fold change (DLD-1 [1]),IC50 (HeLa) [µM],IC50 (DLD-1 [2]) [µM],Activity (DLD-1 [3])
COc1cc(-c2coc3c4c(cc(O)c3c2=O)OC(C)(C)C=C4)c(OC)cc1O,2.4,> 25,> 25,–
Oc1cc(O)c2c(c1)O[C@H](c1ccc(O)c(O)c1)[C@H](O)C2 [(-)-EPICATECHIN],–,> 25,> 25,–
COc1cc(-c2coc3cc(O)cc(O)c3c2=O)c(OC)cc1OCC=C(C)C [BRANDISIANIN A],–,> 25,> 25,–
C=C(C)[C@H]1Cc2c(cc(O)c3c(=O)c(-c4cc(OC)c(O)cc4OC)coc23)O1 [BRANDISIANIN B],–,9.7,> 25,–
COc1cc(-c2coc3c(CC=C(C)C)c(O)cc(O)c3c2=O)c(OC)cc1O [BRANDISIANIN C],–,19.1,> 25,–
COc1cc(-c2coc3c4c(cc(O)c3c2=O)O[C@@](C)(CO)C=C4)c(OC)cc1O [BRANDISIANIN D],3,> 25,> 25,Active
COc1cc(-c2coc3c(C/C=C(\C)CO)c(O)cc(O)c3c2=O)c(OC)cc1O [BRANDISIANIN E],–,21.7,> 25,–
COc1cc2c(cc1O)[C@@H]1Oc3c(cc(OC)c(OC)c3O)[C@@H]1CO2 [BRANDISIANIN F],–,> 25,> 25,–
O=C1C[C@@H](c2ccc(O)cc2)Oc2cc(O)cc(O)c21 [NARINGENIN],–,> 25,> 25,–
COc1cc(-c2coc3cc(O)cc(O)c3c2=O)c(OC)cc1O [OLIBERGIN A],–,> 25,> 25,–
COc1cc(-c2coc3cc(O)c(CC=C(C)C)c(O)c3c2=O)c(OC)cc1O [VIRIDIFLORIN],–,> 25,> 25,–
